Measured values from ChEMBL document CHEMBL2169850, “3,6-bis(3-alkylguanidino)acridines as DNA-intercalating antitumor agents” (Eur J Med Chem, 2012).
Activity calls are given as the source filed them. The calls are words filed in the database; no cut-off is given here.

Legend:
HL-60 [1] = assay: Drug uptake in human HL60 cells with necrotic morphology at 50 uM incubated for 18 hrs by fluorescence microscopy; format: ADME, cell-based; settings: hl-60, 18 h
Method in brief: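 HL-60 cells were treated with 50 µM compound for 18 h, washed with PBS, resuspended in HBSS and mounted as native slides. Cells were imaged by inverted fluorescence microscopy at 40×, with excitation 360/40 and emission 470/40. The fluorescence channel was merged with brightfield images.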

Nucleic Acid [2] = assay: Binding affinity to calf thymus DNA assessed as hypochromacity at 12.8 uM by UV-visible absorption spectroscopy; settings: Bos taurus
HL-60 [3] = assay: Antiproliferative activity against human HL60 cells assessed as cell number at 15 uM incubated for 48 hrs by Coulter counting method; format: functional
Method in brief: (§1)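 HL-60 cells in RPMI with 10% heat-inactivated FCS, antibiotics and amphotericin, 37 °C, 5% CO2, seeded in 60 mm dishes. Compound added at 5, 15 or 25 µM for 24, 48 or 72 h. Absolute cell counts taken by Coulter counter and expressed as percentage of untreated control. Mean ± SD of at least three independent experiments; one-way ANOVA with Tukey test, p < 0.05.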

HL-60 [4] = assay: Induction of apoptosis in human HL60 cells at 5 to 25 uM incubated for 48 hrs by AnnexinV/propidium iodide staining method; format: functional, cell-based
Method in brief: (§2)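 HL-60 cells (1.5 × 10^5) were treated at 5–25 µM for 24, 48 or 72 h and harvested. They were stained with Annexin V-FITC for 10 min in HEPES/CaCl2/NaCl binding buffer, washed, briefly stained with PI (1 mg/mL) and analysed by flow cytometry for apoptosis and necrosis. Mean ± SD, n ≥ 3.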

HL-60 [5] = assay: Cell cycle arrest in human HL60 cells assessed as accumulation at G1 phase at 15 uM incubated for 24 hrs by flow cytometry (reference value: 35.96 +/- 1.63%); format: functional
HL-60 [6] = assay: Cell cycle arrest in human HL60 cells assessed as accumulation at S phase at 15 uM incubated for 24 hrs by flow cytometry (reference value: 44.41 +/- 0.77%); format: functional
HL-60 [7] = assay: Cell cycle arrest in human HL60 cells assessed as accumulation at G1 phase at 15 uM incubated for 48 hrs by flow cytometry (reference value: 38.29 +/- 0.22%); format: functional
HL-60 [8] = assay: Cell cycle arrest in human HL60 cells assessed as accumulation at G2/M phase at 15 uM incubated for 48 hrs by flow cytometry (reference value: 16.42 +/- 1.03%); format: functional
HL-60 [9] = assay: Antiproliferative activity against human HL60 cells assessed as cell number at 15 uM incubated for 24 hrs by Coulter counting method; format: functional; method in brief: as §1
HL-60 [10] = assay: Cell cycle arrest in human HL60 cells assessed as accumulation at G2/M phase at 15 uM incubated for 72 hrs by flow cytometry (reference value: 12.68 +/- 3.21%); format: functional
HL-60 [11] = assay: Cell cycle arrest in human HL60 cells assessed as accumulation at G2/M phase at 25 uM incubated for 48 hrs by flow cytometry (reference value: 16.42 +/- 1.03%); format: functional
HL-60 [12] = assay: Induction of apoptosis in human HL60 cells at 5 to 25 uM incubated for 72 hrs by AnnexinV/propidium iodide staining method; format: functional, cell-based; method in brief: as §2
Nucleic Acid [13] = assay: Binding affinity to calf thymus DNA at 11 to 58 uM by LD spectroscopy; format: nucleic-acid assay; settings: Bos taurus
Method in brief: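 Flow LD spectra were recorded in a Couette cell (1 mm path) from 210 to 550 nm at 25 °C in 10 mM Tris. ctDNA was modified by compound at 11–58 × 10^-6 M.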

HL-60 [14] = assay: Antiproliferative activity against human HL60 cells assessed as cell number at 25 uM incubated for 72 hrs by Coulter counting method; format: functional; method in brief: as §1
HL-60 [15] = assay: Antiproliferative activity against human HL60 cells assessed as cell number at 5 uM incubated for 72 hrs by Coulter counting method; format: functional; method in brief: as §1
HL-60 [16] = assay: Cell cycle arrest in human HL60 cells assessed as accumulation at G1 phase at 15 uM incubated for 72 hrs by flow cytometry (reference value: 47.02 +/- 6.19%); format: functional
HL-60 [17] = assay: Antiproliferative activity against human HL60 cells assessed as cell number at 5 uM incubated for 48 hrs by Coulter counting method; format: functional; method in brief: as §1
HL-60 [18] = assay: Induction of mitochondrial membrane dissipation in human HL60 cells at 5 to 25 uM incubated for 24 to 72 hrs by FACS assay; format: functional
Method in brief: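 HL-60 cells (5 × 10^5) were treated 24, 48 or 72 h, washed in HBSS and loaded with TMRE for 20 min at 37 °C in the dark. TMRE fluorescence in FL2 was read by flow cytometry, with 1 × 10^4 gated cells per sample. Result is the percentage of cells with decreased fluorescence (dissipated MMP). Mean ± SD, n ≥ 3.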

HL-60 [19] = assay: Cell cycle arrest in human HL60 cells assessed as accumulation at G2/M phase at 25 uM incubated for 24 hrs by flow cytometry (reference value: 19.62 +/- 0.96%); format: functional
HL-60 [20] = assay: Induction of necrosis in human HL60 cells at 5 to 25 uM incubated for 48 hrs by AnnexinV/propidium iodide staining method; format: functional, cell-based
Method in brief: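 HL-60 cells (1.5 × 10^5) were exposed to compound, then stained 10 min with Annexin V-FITC in HEPES/CaCl2/NaCl binding buffer. Cells were washed, briefly stained with propidium iodide and analysed by flow cytometry for apoptotic and necrotic fractions. Mean ± SD of at least three independent experiments.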

HL-60 [21] = assay: Cell cycle arrest in human HL60 cells assessed as accumulation at G1 phase at 25 uM incubated for 72 hrs by flow cytometry (reference value: 47.02 +/- 6.19%); format: functional
HL-60 [22] = assay: Cell cycle arrest in human HL60 cells assessed as accumulation at G1 phase at 5 uM incubated for 24 hrs by flow cytometry (reference value: 35.96 +/- 1.63%); format: functional
HL-60 [23] = assay: Antiproliferative activity against human HL60 cells assessed as cell number at 5 uM incubated for 24 hrs by Coulter counting method; format: functional; method in brief: as §1
Nucleic Acid [24] = assay: Binding affinity to calf thymus DNA assessed as melting temperature at 12.4 uM by thermal denaturation study; format: nucleic-acid assay; settings: Bos taurus
HL-60 [25] = assay: Antiproliferative activity against human HL60 cells assessed as cell number at 15 uM incubated for 72 hrs by Coulter counting method; format: functional; method in brief: as §1

With `CCNC(=N)Nc1ccc2cc3ccc(NC(=N)NCC)cc3nc2c1.Cl.Cl.O` the Drug uptake (HL-60 [1]) was “Active”, the Activity (Nucleic Acid [2]) was 23% and the Activity (HL-60 [3]) was 80.03%. The Activity (HL-60 [4]) was “inactive”, the Activity (HL-60 [5]) was “inactive” and the Activity (HL-60 [6]) was “inactive”. The Activity (HL-60 [7]) was “inactive”, the Activity (HL-60 [8]) was “inactive” and the Activity (HL-60 [9]) was 78.95%. For the same molecule, the Activity (HL-60 [10]) was “inactive”, the Activity (HL-60 [11]) was “inactive” and the Activity (HL-60 [12]) was “inactive”. The Activity (Nucleic Acid [13]) was “Active”, the Activity (HL-60 [14]) was 94.84% and the Activity (HL-60 [15]) was 79.32%. The Activity (HL-60 [16]) was “inactive”, the Activity (HL-60 [17]) was 78.56% and the Activity (HL-60 [18]) was “inactive”. The Activity (HL-60 [19]) was “inactive”, the Activity (HL-60 [20]) was “inactive” and the Activity (HL-60 [21]) was “inactive”. The Activity (HL-60 [22]) was “inactive”, the Activity (HL-60 [23]) was 71.7% and the Tm (Nucleic Acid [24]) was 84 °C. For the same molecule, the Activity (HL-60 [25]) was 84.97%.
With `CCCCCCNC(=N)Nc1ccc2cc3ccc(NC(=N)NCCCCCC)cc3nc2c1.Cl.Cl.O` the Drug uptake (HL-60 [1]) was “Active”, the Activity (Nucleic Acid [2]) was 42% and the Activity (HL-60 [3]) was 52.7%. The Activity (HL-60 [4]) was “Active”, the Activity (HL-60 [5]) was 41.77% and the Activity (HL-60 [6]) was 46.58%. The Activity (HL-60 [7]) was 64.37%, the Activity (HL-60 [8]) was 8.11% and the Activity (HL-60 [9]) was 74.49%. For the same molecule, the Activity (HL-60 [10]) was 5.85%, the Activity (HL-60 [11]) was 6.51% and the Activity (HL-60 [12]) was “Active”. For the same molecule, the Activity (Nucleic Acid [13]) was “Active”, the Activity (HL-60 [14]) was 20.46% and the Activity (HL-60 [15]) was 57.54%. It also gave an Activity (HL-60 [16]) of 70.31%, an Activity (HL-60 [17]) of 72.18% and an Activity (HL-60 [18]) of 70%. For the same molecule, the Activity (HL-60 [19]) was 10.37%, the Activity (HL-60 [20]) was “Active” and the Activity (HL-60 [21]) was 73.59%. For the same molecule, the Activity (HL-60 [22]) was 36.31%, the Activity (HL-60 [23]) was 73.7% and the Tm (Nucleic Acid [24]) was 89 °C. It also gave an Activity (HL-60 [25]) of 33.13%.
